Published values pooled from the literature.
Each line is one published result; the experiments were not run side by side.
Target: Ephrin type-B receptor 2 (EPHB2, Homo sapiens, UniProt P29323)
Residues used in one study (P29323 19-1055): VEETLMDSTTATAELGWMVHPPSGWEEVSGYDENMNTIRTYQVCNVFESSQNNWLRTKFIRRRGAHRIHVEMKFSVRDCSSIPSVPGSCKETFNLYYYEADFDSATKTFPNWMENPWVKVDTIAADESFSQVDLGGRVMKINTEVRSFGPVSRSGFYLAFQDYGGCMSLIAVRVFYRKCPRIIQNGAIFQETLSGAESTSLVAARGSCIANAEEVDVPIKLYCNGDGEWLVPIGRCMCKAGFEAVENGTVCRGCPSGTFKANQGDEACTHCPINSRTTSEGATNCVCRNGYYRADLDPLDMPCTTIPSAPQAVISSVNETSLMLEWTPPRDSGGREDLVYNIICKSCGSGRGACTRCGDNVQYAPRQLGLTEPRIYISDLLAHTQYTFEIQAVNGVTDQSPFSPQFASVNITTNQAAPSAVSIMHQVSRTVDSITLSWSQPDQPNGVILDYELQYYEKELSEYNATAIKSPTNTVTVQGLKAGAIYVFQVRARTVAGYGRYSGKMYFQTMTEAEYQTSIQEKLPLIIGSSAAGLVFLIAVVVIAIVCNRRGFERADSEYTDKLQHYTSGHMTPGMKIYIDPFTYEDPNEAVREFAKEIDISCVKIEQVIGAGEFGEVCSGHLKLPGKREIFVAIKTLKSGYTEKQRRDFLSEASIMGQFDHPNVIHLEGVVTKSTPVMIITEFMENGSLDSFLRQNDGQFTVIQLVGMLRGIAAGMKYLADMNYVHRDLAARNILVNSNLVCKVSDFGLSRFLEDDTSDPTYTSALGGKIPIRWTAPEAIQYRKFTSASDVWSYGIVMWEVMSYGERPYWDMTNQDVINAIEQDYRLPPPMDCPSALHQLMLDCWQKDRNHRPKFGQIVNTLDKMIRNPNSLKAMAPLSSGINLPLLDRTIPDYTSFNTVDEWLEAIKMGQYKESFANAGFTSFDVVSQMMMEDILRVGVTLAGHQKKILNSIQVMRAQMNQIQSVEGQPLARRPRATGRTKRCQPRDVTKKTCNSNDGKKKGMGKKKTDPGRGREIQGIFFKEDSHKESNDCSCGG

SMILES | effect on | mode | method | tested at | measurement | result
CC/C(=N\NC(=O)NCc1cccc(O)c1)c1ccc(O)c(C)c1O | enzyme activity | inhibitor |  | 0.1 µM | inhibition | 1.5%
C#Cc1cccc(Nc2ncnc3cc(OCCOC)c(OCCOC)cc23)c1 | cell-free assay |  |  | 0.5 µM | remaining signal | 95.1%
Cc1ccc(Nc2nccc(N(C)c3ccc4c(C)n(C)nc4c3)n2)cc1S(N)(=O)=O | enzyme activity | inhibitor |  | 0.3 µM | inhibition | 7%
CN(C)c1ncnc(-c2ccc3nc(Nc4cc(CN5CCN(C(=O)CC(F)(F)F)CC5)ccn4)[nH]c3c2)c1Cl | cell-free assay |  | competition with immobilised ligand | 1 µM | remaining binding | 100%
c1ccc(CNc2nc(N3CCOc4ccccc43)nc3c2CCCC3)cc1 | target engagement in cells | inhibitor | chemoproteomics | 20 mM | inhibition | 2.6%
N#CCCc1ccc2c(c1)-c1[nH]c3ccc([N+](=O)[O-])cc3c1CC(=O)N2 | cell-free assay |  |  | 0.5 µM | remaining signal | 98.5%
O=C(Nc1cccnn1)N1CCC(=Cc2cccc(Oc3ccc(C(F)(F)F)cn3)c2)CC1 | cell-free assay |  | competition with immobilised ligand | 1 µM | remaining binding | 100%
COc1cc2ncnc(Nc3ccc(Oc4ccccc4)cc3C)c2cc1OC | enzyme activity | inhibitor |  | 1 µM | inhibition | 25%
O=C1NC(=O)c2cc(Nc3ccc(F)cc3)c(Nc3ccc(F)cc3)cc21 | cell-free assay |  |  | 0.5 µM | remaining signal | 89.3%
Cc1nc(C2CCN(C(=O)c3ccc(OC(F)(F)F)cc3N)CC2)c2ncc(N3CCN(C)CC3)cc2n1 | cell-free assay |  | competition with immobilised ligand | 1 µM | remaining binding | 100%
COc1cccc2c(NCc3ccccc3)nc(-n3c(N)nc4ccccc43)nc12 | target engagement in cells | inhibitor | chemoproteomics | 20 mM | inhibition | 8.3%
CNC(=O)c1cc(Oc2ccc(NC(=O)Nc3ccc(Cl)c(C(F)(F)F)c3)cc2)ccn1 | enzyme activity | inhibitor |  | 10 µM | inhibition | 95%
O=C(Nc1cnn(-c2csc(C(=O)NC3COC3)c2)c1)Nc1ccccc1Cl | enzyme activity | inhibitor |  | 5 µM | remaining activity | 101%
CSc1cccnc1N1CCN(Cc2nc3ccccc3[nH]2)CC1 | cell-free assay |  | competition with immobilised ligand | 1 µM | remaining binding | 99%
COc1cc(Nc2cnc(C#N)c(O[C@H](C)CN(C)C)n2)ncc1-c1cnn(C)c1 | enzyme activity | inhibitor | radiometric | 10 µM | remaining activity | 63%
Cc1cnc(NC2CCOCC2)nc1-n1cnc(C(=O)NC(CN)c2cc(F)cc(Cl)c2)c1 (stereo not shown) | enzyme activity | inhibitor | radiometric | 1 µM | remaining activity | 96%
Cn1c(=O)n(-c2ccc(C(C)(C)C#N)cc2)c2c3cc(-c4cnc5ccccc5c4)ccc3ncc21 | enzyme activity | inhibitor |  | 10 µM | remaining activity | 77%
O=C(NCc1ncc(C(F)(F)F)cc1Cl)c1ccc2c(c1)C1(CCS(=O)(=O)CC1)[C@H](C1CC1)N2S(=O)(=O)c1ccc(F)cc1 | cell-free assay |  | competition with immobilised ligand | 1 µM | remaining binding | 100%
CN(C)C1CCN(CC#Cc2nn(C3CCCC3)c3nc(NCc4ccccc4)ncc23)C1 (stereo not shown) | enzyme activity | inhibitor | FRET | 1 µM | inhibition | 8%
CCCS(=O)(=O)Nc1ccc(F)c(C(=O)c2c[nH]c3ncc(-c4ccc(Cl)cc4)cc23)c1F | enzyme activity | inhibitor |  | 1 µM | inhibition | < 10%
CCC(=O)N[C@@H]1CC[C@H](C(=O)N(C)c2ccc(-c3nc4ccccc4o3)cc2)C1 | cell-free assay |  | competition with immobilised ligand | 1 µM | remaining binding | 82%
CN1CC(Oc2cnc(C#N)cc2-c2ccn3nc(NC(=O)C4CC4)cc3c2)C1 | enzyme activity | inhibitor |  | 1 µM | inhibition | 4%
CN(C(=O)c1ccccc1)c1cc(N(C)c2ccc3c(c2)CCc2ccc(C(=O)NCCN4CCOCC4)cc2C3=O)ccc1F | cell-free assay |  | competition with immobilised ligand | 1 µM | remaining binding | 82%
O=C1Nc2ccc(Cl)cc2C1=Cc1cc(Cl)c(O)c(Cl)c1 | cell-free assay |  |  | 0.5 µM | remaining signal | 90.9%
CC(C)(O)[C@H]1CC[C@H](Nc2ccc3ncc(-c4cccc(C(F)(F)F)c4)n3n2)CC1 | enzyme activity | inhibitor |  | 1 µM | remaining activity | 93.5%
CCN(CC)CCNC(=O)c1c(C)[nH]c(/C=C2\C(=O)Nc3ccc(F)cc32)c1C | enzyme activity | inhibitor |  | 10 µM | inhibition | 90%
O=C(Nc1ccc(Oc2ccc(F)cc2)cc1)N1CCc2ncccc2[C@H]1c1ccc(F)cc1 | cell-free assay |  | competition with immobilised ligand | 1 µM | remaining binding | 91%
CC(C)(C)c1nc2c(s1)c1nc(N)ncc1c1ccc(NS(=O)(=O)c3c(F)cccc3F)c(F)c12 | enzyme activity | inhibitor | radiometric | 1 µM | remaining activity | 91%
